The results in this text go back to ChEMBL document CHEMBL3822395, “2-Aryl-3-(2-morpholinoethyl)thiazolidin-4-ones: Synthesis, anti-inflammatory in vivo, cytotoxicity in vitro and molecular docking studies” (Eur J Med Chem, 2016).

Data set [1] can be described thus: Cytotoxicity against African green monkey Vero cells assessed as cell viability at 1000 ug/ml by MTT assay. The class given is cell-based. The following applies: chlorocebus sabaeus, read-out: Activity. The method in brief:
(§1)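 Vero cells were seeded at 2×10^6 cells mL⁻¹ in E-MEM with 10% FBS and antibiotics, then left to attach for 24 h and 48 h before treatment. Dilutions were 62.5–1000 µg/mL in E-MEM. After a PBS wash, cells got MTT 1 mg/mL for 4 h at 37 °C in the dark. Formazan was dissolved in DMSO and read at 540 nm. Viability % = AT/AC × 100. Three independent experiments.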
A general note: Tetrazolium assays rely on reduction of a dye to a coloured formazan, in cell work by metabolically active cells.

The subject of data set [2] is Mus musculus. Nature of the data set: Antiinflammatory activity in BALB/c mouse ear assessed as inhibition of croton oil-induced ear redness up to 333 mg/kg administered topically on ear measured at 6 hrs relative to control. It counts as functional, organism-based. The method in brief:
(§2)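 Male BALB/c mice, 3 per group, dosed at 33–333 mg/Kg. Ears were checked at 6 h for heat, redness and swelling against a croton oil-induced control (2 μg/ear in acetone).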

Data set [3] in a line: Cytotoxicity against African green monkey Vero cells assessed as cell viability at 250 ug/ml by MTT assay. The class given is cell-based. The note with it: chlorocebus sabaeus, read-out: Activity. The method in brief:
as §1

Data set [4] deals with Mus musculus. The data set can be described thus: Antiinflammatory activity in BALB/c mouse assessed as inhibition of croton oil-induced ear edema at 166 mg/kg administered topically on ear measured at 6 hrs. It counts as functional. The following applies: topical. The method in brief: (§3)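 Male BALB/c mice (25-35 g, mean 30 g), 3 per group. Ear edema induced with croton oil 2 μg/ear in acetone. Compounds were dosed at 33, 100, 166 and 333 mg/Kg, with indomethacin 33 mg/Kg as positive control. At 6 h a 6 mm ear punch was weighed and compared with untreated ears (edema index). Inhibition % = 100 × (1 − Vt/Vc) versus the control group.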

The subject of data set [5] is Mus musculus. Nature of the data set: Antiinflammatory activity in BALB/c mouse ear assessed as inhibition of croton oil-induced ear swelling up to 333 mg/kg administered topically on ear measured at 6 hrs relative to control. It counts as functional, organism-based. The method in brief: as §2
Data set [6] in a line: Cytotoxicity against African green monkey Vero cells assessed as cell viability at 125 ug/ml by MTT assay. It counts as cell-based. The following applies: chlorocebus sabaeus, read-out: Activity. The method in brief:
as §1

Data set [7] has as its system Mus musculus. Nature of the data set: Antiinflammatory activity in BALB/c mouse ear assessed as inhibition of croton oil-induced heat in ear up to 333 mg/kg administered topically on ear measured at 6 hrs relative to control. It counts as functional, organism-based. The procedure, abridged: as §2
A short description of data set [8]: Cytotoxicity against African green monkey Vero cells assessed as cell viability at 62.5 ug/ml by MTT assay. It counts as cell-based. The following applies: chlorocebus sabaeus, read-out: Activity. The procedure, abridged:
as §1

Data set [9] can be described thus: Cytotoxicity against African green monkey Vero cells assessed as cell viability at 500 ug/ml by MTT assay. It counts as cell-based. The note with it: chlorocebus sabaeus, read-out: Activity. The procedure, abridged: as §1
Data set [10] has as its system Mus musculus. The data set can be described thus: Antiinflammatory activity in BALB/c mouse assessed as inhibition of croton oil-induced ear edema at 33 mg/kg administered topically on ear measured at 6 hrs. The class given is functional. The following applies: topical. The method in brief: as §3

Activity calls are given as the source filed them. The rule behind the calls is not given here.

A word on the inhibition in vivo: it is how much of the control response was suppressed. Consider `O=C1CSC(c2ccccc2[N+](=O)[O-])N1CCN1CCOCC1` (centres undefined), for which, in [1], the viability at 1000 ug/ml amounted to 83%. Moreover, the inhibition result in [2], in data set [5] and in data set [7] was “Active” throughout. Moreover, the viability at 250 ug/ml in data set [3] turned out to be 98%. Further, the inhibition in vivo at 166 mg/kg in data set [4] came out at 50%. In addition, in [6], the viability at 125 ug/ml amounted to 98%. The viability at 62.5 ug/ml in data set [8] was 98%. Moreover, the viability at 500 ug/ml in data set [9] was determined as 91%.
Regarding `O=C1CSC(c2ccc(O)cc2)N1CCN1CCOCC1` (centres undefined), the viability at 1000 ug/ml in [1] was found to be 73%. The inhibition result in [2], in data set [5] and in data set [7] was “Active” in each case. Also, the viability at 250 ug/ml in data set [3] came to 83%. Besides, the inhibition in vivo at 166 mg/kg in [4] is 45%. The viability at 125 ug/ml in data set [6] stood at 83%. Moreover, the viability at 62.5 ug/ml in data set [8] worked out at 83%. The viability at 500 ug/ml in [9] stood at 79%.
In the case of `O=C1CSC(c2ccc(F)cc2)N1CCN1CCOCC1` (centres undefined), the viability at 1000 ug/ml in data set [1] came out at 89%. Also, the inhibition result in data set [2], in [5] and in [7] was “Active” in each case. Also, the viability at 250 ug/ml in [3] is 100%. Also, the inhibition in vivo at 166 mg/kg in data set [4] was 39%. The viability at 125 ug/ml in [6] turned out to be 100%. For the same compound, the viability at 62.5 ug/ml in data set [8] came to 100%. For the same compound, the viability at 500 ug/ml in [9] turned out to be 91%.
As to `COc1ccc(C2SCC(=O)N2CCN2CCOCC2)cc1` (centres undefined), in [1], the viability at 1000 ug/ml was 89%. Also, the inhibition entry in [2], in data set [5] and in data set [7] was “Active” each time. Moreover, the viability at 250 ug/ml in data set [3] came to 100%. In addition, in data set [4], the inhibition in vivo at 166 mg/kg is 54%. The viability at 125 ug/ml in data set [6] was 100%. In addition, in data set [8], the viability at 62.5 ug/ml amounted to 100%. In data set [9], the viability at 500 ug/ml stood at 90%.
Turning to `O=C1CSC(c2cccc([N+](=O)[O-])c2)N1CCN1CCOCC1` (centres undefined), the viability at 1000 ug/ml in [1] came to 92%. In addition, the inhibition result in data set [2], in [5] and in data set [7] was “Active” in each case. For the same compound, the viability at 250 ug/ml in data set [3] was found to be 100%. Moreover, the inhibition in vivo at 166 mg/kg in data set [4] was 48%. For the same compound, the viability at 125 ug/ml in data set [6] turned out to be 100%. Also, the viability at 62.5 ug/ml in data set [8] was 100%. Moreover, the viability at 500 ug/ml in [9] came out at 92%.
Consider `COc1ccc2c(c1)c(CC(=O)O)c(C)n2C(=O)c1ccc(Cl)cc1` [INDOMETHACIN], for which the inhibition in vivo at 33 mg/kg in [10] stood at 58%.
For `Cc1ccc(C2SCC(=O)N2CCN2CCOCC2)cc1` (centres undefined), the viability at 1000 ug/ml in data set [1] is 73%. Besides, the inhibition entry in [2], in data set [5] and in data set [7] was “Active” each time. For the same compound, in data set [3], the viability at 250 ug/ml turned out to be 80%. For the same compound, the inhibition in vivo at 166 mg/kg in data set [4] came to 42%. Also, the viability at 125 ug/ml in data set [6] turned out to be 87%. In addition, the viability at 62.5 ug/ml in data set [8] worked out at 87%. Further, the viability at 500 ug/ml in data set [9] stood at 76%.
With `O=C1CSC(c2ccc(Cl)cc2)N1CCN1CCOCC1` (centres undefined), in [1], the viability at 1000 ug/ml was found to be 74%. For the same compound, the inhibition entry in data set [2], in data set [5] and in [7] was “Active” throughout. In addition, the viability at 250 ug/ml in data set [3] is 87%. Further, the inhibition in vivo at 166 mg/kg in data set [4] turned out to be 44%. Further, in [6], the viability at 125 ug/ml was determined as 87%. Further, the viability at 62.5 ug/ml in [8] worked out at 87%. Besides, the viability at 500 ug/ml in [9] was found to be 76%.
